Measured values reported in ChEMBL document CHEMBL3259728, “Design, synthesis and biological evaluation of some novel substituted quinazolines as antitumor agents” (2014).

How the values were obtained:
Format in all cases: functional
[1] = Growth inhibition of human RXF393 cells assessed as cell growth at 10^-5 M after 48 hrs by SRB assay; settings: RXF 393, 48 h, read-out: Activity
SNB-19 = assay: Growth inhibition of human SNB19 cells assessed as cell growth at 10^-6 M after 48 hrs by SRB assay; settings: SNB-19, 48 h, read-out: Activity
SR [2] = assay: Growth inhibition of human SR cells assessed as cell growth at 10^-8 M after 48 hrs by SRB assay; settings: read-out: Activity
NCI-H460 = assay: Growth inhibition of human NCI-H460 cells assessed as cell growth at 10^-4 M after 48 hrs by SRB assay; settings: NCI-H460, 48 h, read-out: Activity
[3] = Growth inhibition of human EKVX cells assessed as cell growth at 10^-4 M after 48 hrs by SRB assay; settings: read-out: Activity
SF-268 = assay: Cytotoxicity against human SF268 cells after 48 hrs by SRB assay; settings: SF-268, 48 h
Outline: (§1)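 NCI 60-cell-line panel of human tumour lines from nine cancer types. Continuous 48 h exposure at five 10-fold dilutions from 10^-4 to 10^-8 M, with 5-FU as positive control. SRB protein stain read spectrophotometrically at time zero, untreated control and each concentration. GI50, TGI and LC50 were derived from the [(Ti−Tz)/(C−Tz)]×100 growth relations, and out-of-range values are given as > or < the tested limits.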

[4] = Growth inhibition of human EKVX cells assessed as cell growth at 10^-6 M after 48 hrs by SRB assay; settings: read-out: Activity
SW-620 = assay: Growth inhibition of human SW620 cells assessed as cell growth at 10^-8 M after 48 hrs by SRB assay; settings: SW-620, 48 h, read-out: Activity
[5] = Growth inhibition of human OVCAR8 cells assessed as cell growth at 10^-5 M after 48 hrs by SRB assay; settings: OVCAR-8, 48 h, read-out: Activity
Malme-3M = assay: Cytotoxicity against human MALME-3M cells after 48 hrs by SRB assay; outline: as §1
[6] = Growth inhibition of human MOLT4 cells assessed as cell growth at 10^-4 M after 48 hrs by SRB assay; settings: MOLT-4, 48 h, read-out: Activity
[7] = Growth inhibition of human LOXIMVI cells assessed as cell growth at 10^-5 M after 48 hrs by SRB assay; settings: LOX IMVI, read-out: Activity
HOP-62 = assay: Growth inhibition of human HOP62 cells assessed as cell growth at 10^-7 M after 48 hrs by SRB assay; settings: HOP-62, 48 h, read-out: Activity
SK-MEL-5 [8] = assay: Growth inhibition of human SK-MEL-5 cells assessed as cell growth at 10^-4 M after 48 hrs by SRB assay; settings: SK-MEL-5, 48 h, read-out: Activity
NCI-H23 = assay: Growth inhibition of human NCI-H23 cells assessed as cell growth at 10^-4 M after 48 hrs by SRB assay; settings: NCI-H23, 48 h, read-out: Activity
MCF7 = assay: Growth inhibition of human MCF7 cells assessed as cell growth at 10^-4 M after 48 hrs by SRB assay; settings: MCF7, 48 h, read-out: Activity
SR [9] = assay: Growth inhibition of human SR cells assessed as cell growth at 10^-7 M after 48 hrs by SRB assay; settings: read-out: Activity
[10] = Cytotoxicity against human HCT15 cells after 48 hrs by SRB assay; settings: HCT-15, 48 h; outline: as §1
[11] = Growth inhibition of human OVCAR3 cells assessed as cell growth at 10^-5 M after 48 hrs by SRB assay; settings: OVCAR-3, 48 h, read-out: Activity
[12] = Growth inhibition of human OVCAR4 cells assessed as cell growth at 10^-5 M after 48 hrs by SRB assay; settings: OVCAR-4, 48 h, read-out: Activity
[13] = Growth inhibition of human LOXIMVI cells assessed as cell growth at 10^-8 M after 48 hrs by SRB assay; settings: LOX IMVI, read-out: Activity
RXF 393 = assay: Cytotoxicity against human RXF393 cells after 48 hrs by SRB assay; settings: RXF 393, 48 h; outline: as §1
786-0 = assay: Cytotoxicity against human 786-0 cells after 48 hrs by SRB assay; settings: 786-0, 48 h; outline: as §1
SK-MEL-5 [14] = assay: Growth inhibition of human SK-MEL-5 cells assessed as cell growth at 10^-7 M after 48 hrs by SRB assay; settings: SK-MEL-5, 48 h, read-out: Activity
DU-145 = assay: Growth inhibition of human DU145 cells assessed as cell growth at 10^-8 M after 48 hrs by SRB assay; settings: DU-145, 48 h, read-out: Activity
T47D = assay: Growth inhibition of human T47D cells assessed as cell growth at 10^-5 M after 48 hrs by SRB assay; settings: read-out: Activity
[15] = Growth inhibition of human UACC257 cells assessed as cell growth at 10^-4 M after 48 hrs by SRB assay; settings: UACC-257, 48 h, read-out: Activity
BT-549 = assay: Cytotoxicity against human BT549 cells after 48 hrs by SRB assay; settings: BT-549, 48 h; outline: as §1
LOX IMVI = assay: Cytotoxicity against human LOXIMVI cells after 48 hrs by SRB assay; outline: as §1
[16] = Growth inhibition of human UO31 cells assessed as cell growth at 10^-5 M after 48 hrs by SRB assay; settings: UO-31, 48 h, read-out: Activity
[17] = read-out: LC50 (the source's name)
[18] = read-out: pLC50 (the source's name) (converted)

Cc1ccc(-c2nc3ccc(Cl)cc3c(=O)n2/N=C/c2ccccc2)cc1
growth at 10 µM [1]: 41% | growth at 1 µM (SNB-19): 88% | growth at 0.01 µM (SR [2]): 96% | growth at 100 µM (NCI-H460): 24% | growth at 100 µM [3]: 11% | GI50 (SF-268; read-out: GI50): 9.98 µM | CC50 (SF-268; [17]): > 100 µM | TGI (SF-268; read-out: TGI): > 100 µM | GI50 (SF-268; read-out: pGI50 (converted)): 10 µM | CC50 (SF-268; [18]): > 100 µM | TGI (SF-268; read-out: pTGI): > 100 µM | growth at 1 µM [4]: 76% | growth at 0.01 µM (SW-620): 96% | growth at 10 µM [5]: 30% | GI50 (Malme-3M; read-out: GI50): 5.97 µM | CC50 (Malme-3M; [17]): > 100 µM | TGI (Malme-3M; read-out: TGI): > 100 µM | GI50 (Malme-3M; read-out: pGI50 (converted)): 6.03 µM | CC50 (Malme-3M; [18]): > 100 µM | TGI (Malme-3M; read-out: pTGI): > 100 µM | growth at 100 µM [6]: 56% | growth at 10 µM [7]: 63% | growth at 0.1 µM (HOP-62): 89% | growth at 100 µM (SK-MEL-5 [8]): 34% | growth at 100 µM (NCI-H23): 51% | growth at 100 µM (MCF7): 38% | growth at 0.1 µM (SR [9]): 93% | GI50 ([10]; read-out: GI50): > 100 µM | CC50 [10, 17]: > 100 µM | TGI ([10]; read-out: TGI): > 100 µM | GI50 ([10]; read-out: pGI50 (converted)): > 100 µM | CC50 [10, 18]: > 100 µM | TGI ([10]; read-out: pTGI): > 100 µM | growth at 10 µM [11]: 34% | growth at 10 µM [12]: 23% | growth at 0.01 µM [13]: 98% | GI50 (RXF 393; read-out: GI50): 6.46 µM | CC50 (RXF 393; [17]): > 100 µM | TGI (RXF 393; read-out: TGI): > 100 µM | GI50 (RXF 393; read-out: pGI50 (converted)): 6.46 µM | CC50 (RXF 393; [18]): > 100 µM | TGI (RXF 393; read-out: pTGI): > 100 µM | GI50 (786-0; read-out: GI50): 3.62 µM | CC50 (786-0; [17]): > 100 µM | TGI (786-0; read-out: TGI): > 100 µM | GI50 (786-0; read-out: pGI50 (converted)): 3.63 µM | CC50 (786-0; [18]): > 100 µM | TGI (786-0; read-out: pTGI): > 100 µM | growth at 0.1 µM (SK-MEL-5 [14]): 92% | growth at 0.01 µM (DU-145): 97% | growth at 10 µM (T47D): 14% | growth at 100 µM [15]: 60% | GI50 (BT-549; read-out: GI50): 100 µM | CC50 (BT-549; [17]): > 100 µM | TGI (BT-549; read-out: TGI): > 100 µM | GI50 (BT-549; read-out: pGI50 (converted)): > 100 µM | CC50 (BT-549; [18]): > 100 µM | TGI (BT-549; read-out: pTGI): > 100 µM | GI50 (LOX IMVI; read-out: GI50): 70.1 µM | CC50 (LOX IMVI; [17]): > 100 µM | TGI (LOX IMVI; read-out: TGI): > 100 µM | GI50 (LOX IMVI; read-out: pGI50 (converted)): 70.8 µM | CC50 (LOX IMVI; [18]): > 100 µM | TGI (LOX IMVI; read-out: pTGI): > 100 µM | growth at 10 µM [16]: 42%
